Columns and labels:
[1] = Solubility in deionized water
[2] = system: skin lesions (basal cell carcinomas) of Krt6a-cre: Ptch1^neo/neo mice; test: Topical treatment of basal cell carcinomas, tumor area by HE/ImageJ; assay type: in vivo, mouse
[3] = system: Hh signaling-dependent motor neuron differentiation (E14Tg2a.4 embryonic stem cells); assay type: cell-based, mouse
Method in brief: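 Mouse E14Tg2a.4 ES cells seeded at 5 × 10^5 cells/mL in ES medium without LIF on ultra-low-adhesion plates for 2 days to form embryoid bodies. Motor neurons induced with retinoic acid 100 nmol/L plus purmorphamine 2.5 µmol/L for 5–7 days, with test compound in the induction medium. Read-outs: Hb9 immunofluorescence, and real-time PCR of Hip, FoxA2, Olig2 and Hb9.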

[4] = Plasma half-life from mouse blood samples; assay type: in vivo; conditions: intraperitoneal
[5] = system: Hh target genes in skin of Krt6a-cre: Ptch1^neo/neo mice; test: Hh target gene expression in treated skin; assay type: in vivo, mouse; conditions: Figure 5C
Method in brief: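 Tumour-bearing transgenic mice received test compound in 70% ethanol, applied topically to the abdominal skin daily for 21 days; 70% ethanol on the mid-belly served as control. Skin halves were frozen at –80°C. TRIzol total RNA (1 µg) was reverse-transcribed. Gene-specific probes were used for qPCR, with triplicate CT values analysed by the comparative CT method, normalised to 18S RNA and expressed relative to a calibrator.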

| Compound | Solubility in water [1] | Reduction of tumor area ([2]; KAAD-Cyc (1 µmol/L topical per methods), data not shown) | IC50 ([3]; Mus musculus, Neuron, read-out: IC50, inhibitory activity for Hh signaling-dependent motor neuron differentiation) | Effect on motor neuron differentiation / expression of differentiation markers ([3]; compound at 50 nmol/L) | Maximum reduction in tumor area ([2]; Cyc treatment group, topical daily for 21 days) | half-life [4] | Hedgehog target gene expression (HIP and Ptch1), RT-PCR [5] |
| --- | --- | --- | --- | --- | --- | --- | --- |
| 3-Keto-N- (aminoethyl-aminocaproyl-dihydro-cinnamoyl) (KAAD)-Cyc [KAAD-Cyc] | not water soluble | more than half | – | – | – | – | – |
| CC1=C2C[C@H]3[C@@H](CC=C4C[C@@H](O)CC[C@@]43C)[C@@H]2CC[C@]12O[C@@H]1C[C@H](C)CN[C@H]1[C@H]2C [Cyc, Cyclopamine] | – | – | 300 nM | no significant effects | less than 5% | 1 to 4 h | little effects |
